High-throughput results from PubChem.
bCat nuc transl: alters nuclear translocation of beta-catenin in HeLa cells. 0.3% of 190,000 active. nuclear translocation activity, % at 5 µM. immunofluorescence imaging;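 active = nuclear translocation activity above 50% at 5 µM, with a well cell count of 50 or more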;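 note: per-cell ratio of nuclear to cytoplasmic median beta-catenin stain intensity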
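System: HeLa cells, endogenous beta-catenin; compound dosing: 5 µM primary single dose, 0.1% DMSO, 0.02–20 µM confirmation series; incubation: 24 h compound exposure at 37°C, 5% CO2; signal: beta-catenin immunofluorescence imaging with DAPI; evaluation: % activation, nuclear-to-cytoplasmic median beta-catenin signal ratio per cell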
Autophagy mod: modulators of autophagy; MEF GFP-LC3 puncta imaging; test concentration mostly 10 µM; calls only at 10 µM (by protocol); 0.98% of 190,000 active; AID 463193;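 active = percentage of spot-positive cells more than 3 SD above its plate mean, without a fluorescence outlier flag or 80% toxicity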
Insulin prom up: MIN6 insulin promoter up-regulation; z-score at 5 µM; 0.3% of 190,000 active; MIN6 insulin promoter-GFP reporter, high-content imaging; stronger effect = higher value; AID 1625;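 active = z-score above 3 at 5 µM with at least 500 cells counted in the well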
Wee1 stabilizer: human Wee1 degradation inhibition, primary screen | P30291 | HeLa Luc-Wee1K328M stability, luciferase luminescence; 100% = proteasome inhibitor MG132 effect | reporter increase, % at 5 µM | 1.2% of 220,000 active;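 active = activation above the mean of all tested compounds plus 3 SD, set per screening run, cut at about 8.8% in these data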;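 note: cells exposed to compound for 20 h before luminescence read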
Target sequence (P30291 whole entry K328M): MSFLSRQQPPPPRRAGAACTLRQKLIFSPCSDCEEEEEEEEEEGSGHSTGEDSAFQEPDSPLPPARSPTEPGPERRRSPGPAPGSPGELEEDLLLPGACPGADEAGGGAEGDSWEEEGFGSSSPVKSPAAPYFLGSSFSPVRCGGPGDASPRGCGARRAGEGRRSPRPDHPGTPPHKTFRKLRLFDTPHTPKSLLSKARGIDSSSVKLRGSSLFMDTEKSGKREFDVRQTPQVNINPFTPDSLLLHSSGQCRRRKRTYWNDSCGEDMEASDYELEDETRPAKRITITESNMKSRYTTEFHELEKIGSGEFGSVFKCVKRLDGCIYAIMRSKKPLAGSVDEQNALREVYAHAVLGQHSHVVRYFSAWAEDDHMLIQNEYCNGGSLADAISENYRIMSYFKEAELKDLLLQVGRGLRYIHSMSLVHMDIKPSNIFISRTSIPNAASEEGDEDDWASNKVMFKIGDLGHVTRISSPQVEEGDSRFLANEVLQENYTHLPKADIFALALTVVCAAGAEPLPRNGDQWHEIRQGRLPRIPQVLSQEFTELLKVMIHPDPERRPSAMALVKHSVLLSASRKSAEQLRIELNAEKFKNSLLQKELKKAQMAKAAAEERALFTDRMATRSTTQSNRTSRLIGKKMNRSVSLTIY
MT stabilize HCS: microtubule stabilizers in HeLa cells. HeLa tubulin immunostaining HCS, 24 h; share of cells brighter than vehicle mean+2SD. % tubulin-high responders, % at 10 µM. 0.83% of 200,000 active;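 active = plate Z-score above 3 for both tubulin-high and condensed-nucleus cell shares, with cell loss under 80%, at 10 µM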;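 note: anti alpha tubulin signal scored within the nucleus-defined area of each cell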
Numbers stand for hits. Compounds with a hit are over-represented: about 2.9% of the library has one in this group of screens.

Screening O=C(N/N=C/c1ccsc1)c1cc(-c2cccs2)nc2ccccc12 returned bCat nuc transl inactive, Autophagy mod inactive, Insulin prom up inactive, Wee1 stabilizer inactive and MT stabilize HCS 10.4.
C[C@H](CCC(=O)O)[C@H]1CC[C@H]2[C@@H]3[C@@H](O)C[C@@H]4C[C@H](O)CC[C@]4(C)[C@H]3CC[C@]12C was read as bCat nuc transl inactive, Autophagy mod inactive, Insulin prom up inactive, Wee1 stabilizer 9.8 and MT stabilize HCS inactive.
`O=C(O)CC1(CC(=O)Nc2ccccc2N2CCOCC2)CCCC1` gave bCat nuc transl inactive, Insulin prom up inactive and Wee1 stabilizer inactive.
For COc1ccc(-n2nc(C(=O)c3cccs3)cc(-c3nc4ccccc4[nH]3)c2=N)cc1 the results were bCat nuc transl inactive, Autophagy mod active, Wee1 stabilizer inactive and MT stabilize HCS inactive.
`CCCCNC(=O)Cc1coc2ccc3ccccc3c12` gave bCat nuc transl inactive, Autophagy mod inactive, Insulin prom up inactive, Wee1 stabilizer inactive and MT stabilize HCS inactive.
COc1ccc(S(=O)(=O)N2C(=O)/C(=C3\SC(N)=NC3=O)c3ccccc32)cc1 was read as bCat nuc transl inactive, Insulin prom up inactive and Wee1 stabilizer inactive.
`CCCC(=O)c1c(NCCO)cc(C)oc1=O` gave bCat nuc transl inactive, Autophagy mod inactive, Wee1 stabilizer 8.9 and MT stabilize HCS inactive.
For COc1ccc(-n2cc(-c3ccccc3)c3c(NCCCN4CCOCC4)ncnc32)cc1 the results were bCat nuc transl inactive, Autophagy mod inactive, Insulin prom up inactive and Wee1 stabilizer 8.9.
For CCOC(=O)NC1(C(F)(F)F)C(=O)N(Cc2ccccc2)C2=C1C(=O)CC(C)(C)C2 (stereo not given) the results were bCat nuc transl inactive, Autophagy mod inactive, Insulin prom up inactive, Wee1 stabilizer inactive and MT stabilize HCS inactive.
For N#CC1=C(SCC(=O)c2ccc(Br)cc2)NC2=C(C(=O)CCC2)C1c1ccco1 (stereo not given) the results were bCat nuc transl inactive, Autophagy mod inactive, Insulin prom up inactive, Wee1 stabilizer 11 and MT stabilize HCS 32.
`COc1ccc(Cl)cc1C(=O)NCC(c1ccco1)N1CCCC1` (stereo not given) gave bCat nuc transl inactive, Autophagy mod active, Insulin prom up inactive, Wee1 stabilizer inactive and MT stabilize HCS inactive.
For Cc1ccsc1C1C=C(c2cccc(Br)c2)Nc2ncnn21 (stereo not given) the results were bCat nuc transl inactive, Autophagy mod inactive, Insulin prom up inactive, Wee1 stabilizer inactive and MT stabilize HCS inactive.
Screening Cc1ccc(S(=O)(=O)N(C)C)cc1-n1c(SCC(=O)Nc2ccc(F)cc2Cl)nc2ccccc2c1=O returned bCat nuc transl inactive, Autophagy mod inactive, Insulin prom up inactive, Wee1 stabilizer 8.9 and MT stabilize HCS inactive.
COc1ccc(C(=O)NCC(=O)OCC(=O)c2cc(OC)c(OC)c(OC)c2)cc1OC was read as bCat nuc transl inactive, Autophagy mod inactive, Insulin prom up inactive, Wee1 stabilizer inactive and MT stabilize HCS inactive.
For Cc1nc(/C=C/c2ccccc2)[nH]c(=O)c1-c1ccccc1 the results were bCat nuc transl inactive, Autophagy mod inactive, Insulin prom up inactive, Wee1 stabilizer inactive and MT stabilize HCS 9.2.
For O=C(CN1CCC(n2nnc3cc(C(F)(F)F)ccc32)CC1)Nc1ccc2c(c1)CCC2 the results were bCat nuc transl inactive, Autophagy mod inactive, Insulin prom up inactive, Wee1 stabilizer inactive and MT stabilize HCS inactive.
Screening COc1ccc(-n2cccc2/C=C2/NC(=O)N(c3cccc(Cl)c3)C2=O)cc1 returned bCat nuc transl inactive, Autophagy mod inactive, Wee1 stabilizer 8.9 and MT stabilize HCS inactive.
Cc1ccc(S(=O)(=O)N(C)C)cc1-n1c(SCC(=O)Nc2ccc(F)cc2)nc2ccccc2c1=O was read as bCat nuc transl inactive, Autophagy mod inactive, Insulin prom up inactive, Wee1 stabilizer inactive and MT stabilize HCS inactive.
COc1ccc(CNC(=O)CCn2c(=O)oc3ccccc32)cc1 was read as bCat nuc transl inactive, Autophagy mod inactive, Insulin prom up inactive, Wee1 stabilizer inactive and MT stabilize HCS inactive.
Screening CCn1c(SCC(=O)Nc2ccc(C)cc2)nnc1-c1ccc(O)cc1 returned bCat nuc transl inactive, Autophagy mod inactive, Insulin prom up inactive, Wee1 stabilizer inactive and MT stabilize HCS inactive.
For O=C(Nc1nc2ccccc2n1CCN1CCOCC1)c1cn(-c2ccccc2)nc1-c1ccccc1 the results were bCat nuc transl inactive, Autophagy mod active, Insulin prom up inactive, Wee1 stabilizer inactive and MT stabilize HCS inactive.
Screening N#C/C(C(=O)Oc1ccccc1)=C1/Nc2ccccc2-c2ccccc21 returned bCat nuc transl inactive, Autophagy mod active, Insulin prom up inactive, Wee1 stabilizer inactive and MT stabilize HCS inactive.
Screening COc1ccc(COc2cc(-c3cccc(OC)c3)nc3ccc(NC(=O)c4ccc(OC)cc4)cc23)cc1 returned Autophagy mod inactive, Insulin prom up inactive, Wee1 stabilizer inactive and MT stabilize HCS inactive.
For O=C(NCc1cccnc1)NC1CC(=O)N(c2ccc3c(c2)OCCO3)C1 (stereo not given) the results were bCat nuc transl inactive, Autophagy mod inactive, Insulin prom up inactive, Wee1 stabilizer inactive and MT stabilize HCS inactive.
For O=C(CC(c1ccccc1)c1ccccc1)Nc1ccc(Cl)cn1 the results were bCat nuc transl inactive, Autophagy mod inactive, Insulin prom up inactive, Wee1 stabilizer inactive and MT stabilize HCS 53.0.
For CCN1CCN(c2ccc(NC(=O)c3ccc4c(c3)[nH]c(=O)n4Cc3ccc(OC)cc3)cc2)CC1 the results were bCat nuc transl inactive, Autophagy mod inactive, Insulin prom up inactive, Wee1 stabilizer inactive and MT stabilize HCS inactive.
For O=C1CSC(c2cn(-c3ccccc3)nc2-c2cc3ccccc3oc2=O)N1Cc1ccccc1 (stereo not given) the results were Autophagy mod inactive, Wee1 stabilizer inactive and MT stabilize HCS 31.
CC(C)[C@@H](N)C(=O)N/N=C/c1ccc2ncccc2c1 was read as bCat nuc transl inactive, Insulin prom up inactive and Wee1 stabilizer 18.
`COc1ccc2c(c1)c(C(=O)N/N=C/c1ccc(Br)cc1)c(C)n2C` gave bCat nuc transl inactive, Insulin prom up inactive and Wee1 stabilizer inactive.
Screening Cc1ccc2nc(-c3cccnc3)cc(C(=O)Nc3ccc(F)cc3C)c2c1 returned bCat nuc transl inactive, Autophagy mod inactive, Insulin prom up inactive, Wee1 stabilizer inactive and MT stabilize HCS inactive.
For c1ccc(C2c3c(ccc4ccccc34)Oc3ncn4nc(-c5ccco5)nc4c32)cc1 (stereo not given) the results were bCat nuc transl inactive, Autophagy mod inactive, Wee1 stabilizer inactive and MT stabilize HCS 12.
For COc1ccc(-c2cn(-c3ccc(C)cc3C)c(=O)[nH]2)cc1OC the results were bCat nuc transl inactive, Autophagy mod inactive, Insulin prom up inactive, Wee1 stabilizer inactive and MT stabilize HCS inactive.
Screening COc1ccc(/C=C/C(=O)N2CCC(c3ccccc3)C2)cc1 (stereo not given) returned bCat nuc transl inactive, Autophagy mod inactive, Insulin prom up inactive, Wee1 stabilizer inactive and MT stabilize HCS inactive.
`CCn1ncc(C2=NOC(C(=O)NCc3ccc(Cl)cc3)C2)c1C` (stereo not given) gave bCat nuc transl 277.6, Autophagy mod inactive, Insulin prom up inactive, Wee1 stabilizer inactive and MT stabilize HCS inactive.
For COc1ccc(C(=O)/C=C/Nc2ccc([N+](=O)[O-])cc2C)cc1OC the results were bCat nuc transl inactive, Autophagy mod inactive, Insulin prom up inactive, Wee1 stabilizer inactive and MT stabilize HCS inactive.
C/C(=N/NC(=O)c1cccs1)c1ccc(NC(=O)COc2ccc(Cl)cc2Cl)cc1 was read as bCat nuc transl inactive, Autophagy mod active, Insulin prom up inactive, Wee1 stabilizer inactive and MT stabilize HCS inactive.
